{"source": "ChEMBL document CHEMBL1667822", "about": "“Selective antagonists of mouse trace amine-associated receptor 1 (mTAAR1): discovery of EPPTB (RO5212773)” (Bioorg Med Chem Lett, 2011)", "key": {"[1]": {"biological_target": "T1, Trace amine-associated receptor 1 (Mus musculus, UniProt Q923Y8)", "T1 sequence (Q923Y8 whole entry)": "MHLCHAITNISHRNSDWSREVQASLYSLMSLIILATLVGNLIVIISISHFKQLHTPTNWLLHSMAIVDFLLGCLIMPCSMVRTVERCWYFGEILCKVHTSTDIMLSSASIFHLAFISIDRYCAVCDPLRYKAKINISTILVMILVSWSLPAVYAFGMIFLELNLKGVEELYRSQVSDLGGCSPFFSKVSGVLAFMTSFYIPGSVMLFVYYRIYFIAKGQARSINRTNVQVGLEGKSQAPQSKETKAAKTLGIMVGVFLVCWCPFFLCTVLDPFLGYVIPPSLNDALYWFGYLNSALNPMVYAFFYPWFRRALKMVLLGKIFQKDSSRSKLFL", "assay": "Inhibition of mouse TAAR1"}, "[2]": {"biological_target": "T2, Trace amine-associated receptor 1 (Homo sapiens, UniProt Q96RJ0)", "T2 sequence (Q96RJ0 whole entry)": "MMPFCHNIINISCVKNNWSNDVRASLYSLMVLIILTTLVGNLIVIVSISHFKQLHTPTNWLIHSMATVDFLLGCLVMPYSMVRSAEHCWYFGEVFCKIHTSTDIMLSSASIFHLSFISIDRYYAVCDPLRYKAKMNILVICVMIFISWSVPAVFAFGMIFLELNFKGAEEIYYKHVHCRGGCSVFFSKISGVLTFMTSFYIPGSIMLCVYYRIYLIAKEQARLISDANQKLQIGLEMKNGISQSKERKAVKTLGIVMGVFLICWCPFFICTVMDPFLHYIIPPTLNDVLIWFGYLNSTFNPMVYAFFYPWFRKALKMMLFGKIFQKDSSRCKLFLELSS", "assay": "Antagonist activity at human TAAR1 assessed as reversal of endogenous beta-PEA effect", "format": "functional", "method_in_brief": "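In vitro cAMP functional assay with antagonism read as reversal of the response to the endogenous agonist beta-PEA. Efficacy was scaled so that 100% equals 0% minimum stimulation. Residual beta-PEA stimulation was taken at the highest test-compound concentration. Values are means of at least two independent experiments, with duplicates typically within a twofold margin.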"}, "[3]": {"biological_target": "T1, Trace amine-associated receptor 1", "assay": "Antagonist activity at mouse TAAR1 assessed as reversal of endogenous beta-PEA effect", "format": "functional", "method_in_brief": "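Mouse TAAR1 antagonist dose–response run as an in vitro cAMP functional assay. Efficacy is the reversal of the effect of the endogenous agonist β-PEA, with 100% efficacy defined as 0% min% stim. Values are averages of at least two independent experiments.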"}, "[4]": {"biological_target": "Trace amine-associated receptor 1 (Mus musculus) (UniProt Q923Y8)", "sequence (Q923Y8 whole entry)": "as the sequence (Q923Y8 whole entry) above", "assay": "Antagonist activity at mouse TAAR1 assessed as residual stimulation by in vitro cAMP functional assay relative to control", "parameters": "concentration or dose not given beside the values", "method_in_brief": "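Mouse TAAR1 in vitro cAMP functional assay using the endogenous agonist β-PEA. The read-out is the residual β-PEA stimulation remaining at the maximum test-compound concentration. Values are averages of at least two independent experiments.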"}, "[5]": {"assay": "Clearance in mouse at 2.5 mg/kg, iv", "format": "ADME, organism-based", "parameters": "dose 2.5 mg/kg, route intravenous", "settings": "in vivo", "method_in_brief": "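Single-dose pharmacokinetics in mice comparing parenteral routes: intravenous at 2.5 mg/kg and intraperitoneal at 5 mg/kg. Plasma concentrations were followed over time. Bioavailability was derived for the ip route, and Cmax was taken from the ip plasma profile.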"}, "[6]": {"assay": "Volume of distribution at steady state in mouse at 2.5 mg/kg, iv", "format": "ADME, organism-based", "parameters": "dose 2.5 mg/kg, route intravenous", "settings": "in vivo, read-out: Vdss", "method_in_brief": "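Single-dose pharmacokinetics in mice with parenteral dosing, either 2.5 mg/kg iv or 5 mg/kg ip. Drug levels were measured in plasma, with brain exposure taken as the brain/plasma concentration ratio.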"}, "[7]": {"biological_target": "Nociceptin receptor (Homo sapiens) (UniProt P41146)", "sequence (P41146 whole entry)": "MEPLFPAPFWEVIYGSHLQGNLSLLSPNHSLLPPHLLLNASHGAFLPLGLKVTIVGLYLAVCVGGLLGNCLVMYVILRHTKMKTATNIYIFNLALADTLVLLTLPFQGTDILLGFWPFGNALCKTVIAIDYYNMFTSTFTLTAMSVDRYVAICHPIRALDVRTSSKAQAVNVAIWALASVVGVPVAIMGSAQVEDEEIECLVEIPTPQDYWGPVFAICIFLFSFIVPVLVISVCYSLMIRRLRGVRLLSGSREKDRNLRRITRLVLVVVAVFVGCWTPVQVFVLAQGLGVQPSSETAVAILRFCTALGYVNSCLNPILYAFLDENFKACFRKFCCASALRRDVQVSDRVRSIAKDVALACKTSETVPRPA", "assay": "Displacement of [3H]nociceptin from human recombinant ORL1 receptor expressed in H recombinant HEK293 cells", "format": "cell-based", "settings": "concentration not given here"}, "[8]": {"biological_target": "Kappa-type opioid receptor (Rattus norvegicus) (UniProt P34975)", "sequence (P34975 whole entry)": "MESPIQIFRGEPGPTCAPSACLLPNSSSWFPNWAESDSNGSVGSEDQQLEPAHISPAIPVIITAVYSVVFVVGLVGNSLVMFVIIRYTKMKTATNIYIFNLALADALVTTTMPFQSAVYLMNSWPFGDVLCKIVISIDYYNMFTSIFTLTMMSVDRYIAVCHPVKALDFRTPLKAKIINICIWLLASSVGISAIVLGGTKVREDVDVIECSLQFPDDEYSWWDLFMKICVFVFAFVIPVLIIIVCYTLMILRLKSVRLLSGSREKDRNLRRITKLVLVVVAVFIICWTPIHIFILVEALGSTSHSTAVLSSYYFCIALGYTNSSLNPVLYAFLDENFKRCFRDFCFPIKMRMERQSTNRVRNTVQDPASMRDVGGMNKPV", "assay": "Displacement of [3H]U69593 from rat recombinant kappa opioid receptor expressed in CHO cells", "format": "cell-based", "settings": "concentration not given here"}, "CHO": {"system": "CHO", "assay": "Displacement of [3H]DADLE from human recombinant delta 2 opioid receptor expressed in CHO cells", "format": "cell-based", "settings": "dose or concentration not given here"}, "[9]": {"biological_target": "Neuropeptide Y receptor type 2 (Homo sapiens) (UniProt P49146)", "assay": "Displacement of [125I]peptide YY from human recombinant Y2 receptor expressed in KAN-TS cells", "format": "cell-based", "settings": "concentration not given here"}, "[10]": {"biological_target": "Neuromedin-K receptor (Homo sapiens) (UniProt P29371)", "assay": "Displacement of [3H]SR 142801 from human recombinant NK3 receptor expressed in CHO cells", "format": "cell-based", "settings": "concentration not given here"}, "[11]": {"biological_target": "Substance-K receptor (Homo sapiens) (UniProt P21452)", "sequence (P21452 whole entry)": "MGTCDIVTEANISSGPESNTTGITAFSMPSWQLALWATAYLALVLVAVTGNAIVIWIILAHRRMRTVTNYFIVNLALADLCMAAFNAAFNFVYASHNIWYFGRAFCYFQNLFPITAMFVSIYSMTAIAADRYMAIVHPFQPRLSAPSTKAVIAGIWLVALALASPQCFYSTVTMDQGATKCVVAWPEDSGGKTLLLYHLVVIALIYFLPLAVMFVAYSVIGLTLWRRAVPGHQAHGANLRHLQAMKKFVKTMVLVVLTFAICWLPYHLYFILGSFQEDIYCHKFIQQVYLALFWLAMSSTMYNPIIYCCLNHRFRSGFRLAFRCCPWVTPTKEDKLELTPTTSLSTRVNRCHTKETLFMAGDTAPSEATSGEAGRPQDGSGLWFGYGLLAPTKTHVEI", "assay": "Displacement of [125I]NKA from human recombinant NK2 receptor expressed in CHO cells", "format": "cell-based", "settings": "concentration not given here"}, "[12]": {"biological_target": "Muscarinic acetylcholine receptor M3 (Homo sapiens) (UniProt P20309)", "assay": "Displacement of [3H]4-DAMP from human recombinant muscarinic M3 receptor expressed in CHO cells", "format": "cell-based", "settings": "concentration not given here"}, "[13]": {"biological_target": "Muscarinic acetylcholine receptor M2 (Homo sapiens) (UniProt P08172)", "sequence (P08172 whole entry)": "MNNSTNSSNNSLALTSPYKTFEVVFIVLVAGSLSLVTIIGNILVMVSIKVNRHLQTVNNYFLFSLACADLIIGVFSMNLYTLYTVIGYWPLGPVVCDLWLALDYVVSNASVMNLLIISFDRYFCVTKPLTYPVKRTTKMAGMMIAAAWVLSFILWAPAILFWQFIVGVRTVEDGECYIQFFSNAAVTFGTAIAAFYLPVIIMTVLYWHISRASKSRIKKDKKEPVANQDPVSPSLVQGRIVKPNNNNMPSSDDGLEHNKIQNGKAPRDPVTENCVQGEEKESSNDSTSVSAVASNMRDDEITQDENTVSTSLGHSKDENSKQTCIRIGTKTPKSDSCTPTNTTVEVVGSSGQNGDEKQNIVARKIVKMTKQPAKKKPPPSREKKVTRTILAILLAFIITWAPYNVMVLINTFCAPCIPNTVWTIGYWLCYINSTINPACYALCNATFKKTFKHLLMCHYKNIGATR", "assay": "Displacement of [3H]AF-DX 384 from human recombinant muscarinic M2 receptor expressed in CHO cells", "format": "cell-based", "settings": "concentration not given here"}, "[14]": {"biological_target": "Muscarinic acetylcholine receptor M1 (Homo sapiens) (UniProt P11229)", "assay": "Displacement of [3H]pirenzepine from human recombinant muscarinic M1 receptor expressed in CHO cells", "format": "cell-based", "settings": "concentration not given here"}, "[15]": {"biological_target": "monoamine oxidase-A (MAO-A) (Rattus norvegicus, UniProt P21396)", "assay": "Inhibition of rat monoamine oxidase-A at 10 uM"}, "Rattus norvegicus [16]": {"species_on_record": "Rattus norvegicus", "assay": "Displacement of [3H]GABA from GABA receptor in rat cerebral cortex", "format": "tissue-based", "settings": "concentration not given here"}, "[17]": {"biological_target": "D(2) dopamine receptor (Homo sapiens) (UniProt P14416)", "sequence (P14416 whole entry)": "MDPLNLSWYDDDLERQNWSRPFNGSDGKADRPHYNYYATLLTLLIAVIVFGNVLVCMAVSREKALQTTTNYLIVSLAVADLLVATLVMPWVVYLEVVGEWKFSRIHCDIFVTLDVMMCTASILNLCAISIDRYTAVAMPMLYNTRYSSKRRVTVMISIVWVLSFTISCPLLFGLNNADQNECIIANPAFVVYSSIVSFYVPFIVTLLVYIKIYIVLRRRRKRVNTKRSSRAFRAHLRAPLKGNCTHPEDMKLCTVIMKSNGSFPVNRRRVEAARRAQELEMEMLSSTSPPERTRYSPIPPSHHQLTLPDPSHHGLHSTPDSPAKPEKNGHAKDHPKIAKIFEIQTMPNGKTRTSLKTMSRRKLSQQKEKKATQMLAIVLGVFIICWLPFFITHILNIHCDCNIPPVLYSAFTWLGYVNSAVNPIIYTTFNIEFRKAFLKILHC", "assay": "Displacement of [3H]spiperone from human recombinant dopamine D2S receptor expressed in HEK293 cells", "format": "cell-based", "settings": "concentration not given here"}, "[18]": {"biological_target": "D(1A) dopamine receptor (Homo sapiens) (UniProt P21728)", "sequence (P21728 whole entry)": "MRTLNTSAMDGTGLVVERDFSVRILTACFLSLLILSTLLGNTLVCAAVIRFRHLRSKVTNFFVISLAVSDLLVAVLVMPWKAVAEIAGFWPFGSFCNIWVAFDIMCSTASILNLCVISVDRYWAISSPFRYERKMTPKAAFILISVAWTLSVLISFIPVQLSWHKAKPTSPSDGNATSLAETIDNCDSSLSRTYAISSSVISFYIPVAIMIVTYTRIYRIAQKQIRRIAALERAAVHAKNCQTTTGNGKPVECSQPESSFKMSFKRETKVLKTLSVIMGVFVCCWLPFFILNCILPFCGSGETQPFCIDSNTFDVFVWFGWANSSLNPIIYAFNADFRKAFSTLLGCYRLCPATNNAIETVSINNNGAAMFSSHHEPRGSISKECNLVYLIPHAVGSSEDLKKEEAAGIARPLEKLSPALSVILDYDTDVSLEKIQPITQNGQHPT", "assay": "Displacement of [3H]SCH 23390 from human recombinant dopamine D1 receptor expressed in CHO cells", "format": "cell-based", "settings": "concentration not given here"}, "[19]": {"biological_target": "Cholecystokinin receptor type A (Homo sapiens) (UniProt P32238)", "assay": "Inhibition of human cholecystokinin 1 receptor at 10 uM"}, "[20]": {"biological_target": "B2 bradykinin receptor (Homo sapiens) (UniProt P30411)", "assay": "Displacement of [3H]bradykinin from human recombinant bradykinin B2 receptor expressed in CHO cells", "format": "cell-based", "settings": "concentration not given here"}, "Rattus norvegicus [21]": {"species_on_record": "Rattus norvegicus", "assay": "Displacement of [3H]flunitrazepam from BZD receptor in rat cerebral cortex", "format": "tissue-based", "settings": "concentration not given here"}, "[22]": {"biological_target": "Type-1 angiotensin II receptor (Homo sapiens) (UniProt P30556)", "assay": "Displacement of [125I][Sar1,Ile8]-AT II from human recombinant AT1 receptor expressed in HEK293 cells", "format": "cell-based", "settings": "concentration not given here"}, "[23]": {"biological_target": "Beta-1 adrenergic receptor (Homo sapiens) (UniProt P08588)", "assay": "Displacement of [3H](-)CGP 12177 from human recombinant beta1 receptor expressed in HEK293 cells", "format": "cell-based", "settings": "concentration not given here"}, "[24]": {"biological_target": "Adenosine receptor A1 (Homo sapiens) (UniProt P30542)", "sequence (P30542 whole entry)": "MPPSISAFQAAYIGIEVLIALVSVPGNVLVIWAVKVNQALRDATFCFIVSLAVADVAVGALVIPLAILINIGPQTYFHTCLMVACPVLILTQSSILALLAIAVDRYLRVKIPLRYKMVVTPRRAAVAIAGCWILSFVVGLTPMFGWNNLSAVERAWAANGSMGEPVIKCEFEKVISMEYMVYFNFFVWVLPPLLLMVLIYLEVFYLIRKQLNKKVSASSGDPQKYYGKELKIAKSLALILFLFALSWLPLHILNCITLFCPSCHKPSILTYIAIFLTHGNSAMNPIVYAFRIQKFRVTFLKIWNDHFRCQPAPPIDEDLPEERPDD", "assay": "Displacement of [3H]DPCPX from human recombinant A1 receptor expressed in CHO cells", "format": "cell-based", "settings": "concentration not given here"}, "[25]": {"biological_target": "5-hydroxytryptamine receptor 3A (Homo sapiens) (UniProt P46098)", "sequence (P46098 whole entry)": "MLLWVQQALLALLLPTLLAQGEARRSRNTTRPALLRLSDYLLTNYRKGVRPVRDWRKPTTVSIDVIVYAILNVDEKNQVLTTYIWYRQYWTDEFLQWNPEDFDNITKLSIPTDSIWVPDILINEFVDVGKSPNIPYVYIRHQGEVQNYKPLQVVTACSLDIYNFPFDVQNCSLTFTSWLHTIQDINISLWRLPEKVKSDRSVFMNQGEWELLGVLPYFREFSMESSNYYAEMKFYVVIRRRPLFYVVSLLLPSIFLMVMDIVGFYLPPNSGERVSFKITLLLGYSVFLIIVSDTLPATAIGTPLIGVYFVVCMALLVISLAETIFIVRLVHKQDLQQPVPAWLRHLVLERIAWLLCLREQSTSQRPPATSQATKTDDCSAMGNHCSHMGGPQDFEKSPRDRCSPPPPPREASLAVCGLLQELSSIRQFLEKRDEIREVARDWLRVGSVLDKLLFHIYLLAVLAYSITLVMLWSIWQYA", "assay": "Displacement of [3H]BRL 43694 from human recombinant 5HT3 receptor expressed in CHO cells", "format": "cell-based", "settings": "concentration not given here"}, "[26]": {"biological_target": "5-hydroxytryptamine receptor 5A (Homo sapiens) (UniProt P47898)", "assay": "Displacement of [3H]LSD from human recombinant 5HT5A receptor expressed in CHO cells", "format": "cell-based", "settings": "concentration not given here"}, "Homo sapiens": {"species_on_record": "Homo sapiens", "assay": "Inhibition of human vasoactive intestinal peptide receptor VPAC1 at 10 uM"}, "[27]": {"biological_target": "Small conductance calcium-activated potassium channel protein 1 (Rattus norvegicus) (UniProt P70606)", "assay": "Displacement of [125I]apamin from SK+Ca channel in rat cerebral cortex", "format": "tissue-based", "settings": "concentration not given here"}, "[28]": {"biological_target": "Sodium-dependent noradrenaline transporter (Homo sapiens) (UniProt P23975)", "sequence (P23975 whole entry)": "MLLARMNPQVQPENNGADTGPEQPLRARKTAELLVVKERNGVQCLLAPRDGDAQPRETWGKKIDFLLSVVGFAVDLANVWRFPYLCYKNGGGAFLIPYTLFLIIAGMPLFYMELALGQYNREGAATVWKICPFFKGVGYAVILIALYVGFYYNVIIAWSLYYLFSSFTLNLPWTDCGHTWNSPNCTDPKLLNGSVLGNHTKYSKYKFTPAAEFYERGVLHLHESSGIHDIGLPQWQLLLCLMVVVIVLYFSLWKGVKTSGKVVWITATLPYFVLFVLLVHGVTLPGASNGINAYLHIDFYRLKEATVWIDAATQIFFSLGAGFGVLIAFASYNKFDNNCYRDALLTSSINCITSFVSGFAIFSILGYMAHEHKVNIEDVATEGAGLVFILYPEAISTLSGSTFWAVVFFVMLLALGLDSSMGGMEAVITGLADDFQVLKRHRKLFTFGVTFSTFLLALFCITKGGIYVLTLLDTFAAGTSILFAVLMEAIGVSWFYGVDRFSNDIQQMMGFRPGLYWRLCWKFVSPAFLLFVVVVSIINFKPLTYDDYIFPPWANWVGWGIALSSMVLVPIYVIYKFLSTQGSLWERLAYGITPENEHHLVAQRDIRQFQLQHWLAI", "assay": "Inhibition of human norepinephrine transporter at 10 uM"}, "[29]": {"biological_target": "Sodium-dependent serotonin transporter (Homo sapiens) (UniProt P31645)", "sequence (P31645 whole entry, looked up)": "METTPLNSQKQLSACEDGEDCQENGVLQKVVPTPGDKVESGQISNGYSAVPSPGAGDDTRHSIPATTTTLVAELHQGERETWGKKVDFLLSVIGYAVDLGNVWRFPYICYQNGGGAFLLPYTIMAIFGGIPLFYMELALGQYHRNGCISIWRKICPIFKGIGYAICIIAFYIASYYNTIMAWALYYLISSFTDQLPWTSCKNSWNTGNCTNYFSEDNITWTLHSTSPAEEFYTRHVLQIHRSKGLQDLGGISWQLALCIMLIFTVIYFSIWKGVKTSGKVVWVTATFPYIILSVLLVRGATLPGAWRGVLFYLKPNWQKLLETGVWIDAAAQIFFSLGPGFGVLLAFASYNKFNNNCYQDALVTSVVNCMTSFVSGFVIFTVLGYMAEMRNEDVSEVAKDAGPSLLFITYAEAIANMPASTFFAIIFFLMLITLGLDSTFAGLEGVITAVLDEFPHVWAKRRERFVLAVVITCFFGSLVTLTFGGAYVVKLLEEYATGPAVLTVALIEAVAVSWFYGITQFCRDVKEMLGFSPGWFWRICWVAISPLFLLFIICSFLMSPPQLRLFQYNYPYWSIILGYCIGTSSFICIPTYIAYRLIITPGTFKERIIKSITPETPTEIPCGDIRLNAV", "assay": "Inhibition of human serotonin transporter at 10 uM"}}}
{"smiles": "CCOc1cccc(NC(=O)c2ccc(N3CCCC3)c(C(F)(F)F)c2)c1", "values": [{"measurement": "Ki", "setting": "[1]", "value": 0.9, "unit": "nM"}, {"measurement": "IC50", "setting": "[2]", "value": 7.49, "unit": "µM"}, {"measurement": "IC50", "setting": "[3]", "value": 28, "unit": "nM"}, {"measurement": "Activity", "setting": "[4]", "value": -12, "unit": "%"}, {"measurement": "clearance", "setting": "[5]", "value": 87, "unit": "mL/min/kg"}, {"measurement": "Vd", "setting": "[6]", "value": 3.7, "unit": "L/kg"}, {"measurement": "inhibition", "setting": "[7]", "value": 15, "unit": "%"}, {"measurement": "inhibition", "setting": "[8]", "value": 33, "unit": "%"}, {"measurement": "inhibition", "setting": "CHO", "value": 28, "unit": "%"}, {"measurement": "inhibition", "setting": "[9]", "value": 6, "unit": "%"}, {"measurement": "inhibition", "setting": "[10]", "value": 22, "unit": "%"}, {"measurement": "inhibition", "setting": "[11]", "value": 19, "unit": "%"}, {"measurement": "inhibition", "setting": "[12]", "value": -10, "unit": "%"}, {"measurement": "inhibition", "setting": "[13]", "value": -1, "unit": "%"}, {"measurement": "inhibition", "setting": "[14]", "value": 4, "unit": "%"}, {"measurement": "inhibition at 10 µM", "setting": "[15]", "value": 61, "unit": "%"}, {"measurement": "inhibition", "setting": "Rattus norvegicus [16]", "value": 10, "unit": "%"}, {"measurement": "inhibition", "setting": "[17]", "value": 9, "unit": "%"}, {"measurement": "inhibition", "setting": "[18]", "value": 25, "unit": "%"}, {"measurement": "inhibition", "setting": "[19]", "value": 57, "unit": "%"}, {"measurement": "inhibition", "setting": "[20]", "value": 2, "unit": "%"}, {"measurement": "inhibition", "setting": "Rattus norvegicus [21]", "value": -8, "unit": "%"}, {"measurement": "inhibition", "setting": "[22]", "value": 5, "unit": "%"}, {"measurement": "inhibition", "setting": "[23]", "value": 4, "unit": "%"}, {"measurement": "inhibition", "setting": "[24]", "value": 50, "unit": "%"}, {"measurement": "inhibition", "setting": "[25]", "value": 9, "unit": "%"}, {"measurement": "inhibition", "setting": "[26]", "value": 21, "unit": "%"}, {"measurement": "inhibition", "setting": "Homo sapiens", "value": 13, "unit": "%"}, {"measurement": "inhibition", "setting": "[27]", "value": 0, "unit": "%"}, {"measurement": "inhibition", "setting": "[28]", "value": 44, "unit": "%"}, {"measurement": "inhibition", "setting": "[29]", "value": -7, "unit": "%"}]}
